Results from ChEMBL document CHEMBL1123752, “Hexahydro-1H-1-pyrindines from acid rearrangement of 9-alkylidene-5-(m-methoxyphenyl)-2-methylmorphans. A new structural type of narcotic antagonists” (J Med Chem, 1987).
Activity calls are given as the source filed them. The calls are words filed in the database; no cut-off is given here.

Tests used:
[1] = test system: Mus musculus; test: Compound administered subcutaneously was evaluated for antinociceptive activity determined by p-phenylquinone-writhing test in mice; type: functional; conditions: sc
Procedure, shortened: (§1)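 Mice were dosed subcutaneously. Antinociceptive […] is given in mg/kg with 95% confidence limits.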

[2] = test system: Mus musculus; test: Antinociceptive activity was determined by tail flick test in mice after subcutaneous administration; IA means inactive at 1,10 or 30.0 mg/kg; type: functional, organism-based; parameters: dose 30 mg/kg; procedure, shortened: as §1
[3] = target: Mu-type opioid receptor (Rattus norvegicus, UniProt P33535); test: Compound administered subcutaneously was evaluated for inhibition constant measured as the displacement of [3H]DAGO from rat brain
Procedure, shortened: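 Membranes from adult male Sprague-Dawley rat whole brain minus cerebellum, washed in 20 mM potassium phosphate pH 7.4, about 1 mg protein per tube. [³H]DAGO was added from a 2 nM solution. Nonspecific binding was defined with 10 μM naloxone (final). Incubation 45 min at 25 °C, then glass-fibre filtration and scintillation counting. Ki was derived by Cheng–Prusoff.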

[4] = test system: Mus musculus; test: Compound administered subcutaneously was evaluated for Opioid antagonist activity versus morphine by tail flick antagonism test in mice 95% confidence limits are in brackets; type: functional
Procedure, shortened: (§2)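 Mouse tail-flick test run against morphine, with test agent given subcutaneously. Antagonist AD50 is given in mg/kg with 95% confidence limits.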

[5] = test system: Mus musculus; test: Compound administered subcutaneously was evaluated for opioid antagonist activity versus morphine by tail flick antagonism test in mice.; type: functional; procedure, shortened: as §2
[6] = test system: Mus musculus; test: Antinociceptive activity was determined by tail flick test in mice after subcutaneous administration; I means inactive at 1,10 or 30.0 mg/kg; type: functional, organism-based; parameters: dose 30 mg/kg; procedure, shortened: as §1
[7] = test system: Mus musculus; test: Antinociceptive activity was determined by hot plate test in mice after subcutaneous administration at 50 mg/kg; type: functional
Procedure, shortened: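 Mouse hot-plate assay with subcutaneous dosing. Activity is reported as percent effect at a single 50 mg/kg dose.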

[8] = test system: Mus musculus; test: Antinociceptive activity was determined by p-phenylquinone-writhing test in mice after subcutaneous administration; I means inactive at 1,10 or 30.0 mg/kg; type: functional, organism-based; parameters: dose 30 mg/kg; procedure, shortened: as §1
[9] = test system: Mus musculus; test: Compound administered subcutaneously was evaluated for Opioid antagonist activity versus morphine by tail flick antagonism test in mice.; type: functional; procedure, shortened: as §2
[10] = test system: Mus musculus; test: Antinociceptive activity was determined by hot plate test in mice after subcutaneous administration;IA means inactive at 1,10 or 30.0 mg/kg; type: functional, organism-based; parameters: dose 30 mg/kg; procedure, shortened: as §1
[11] = test system: Mus musculus; test: Antinociceptive activity was determined by p-phenylquinone-writhing test in mice after subcutaneous administration; type: functional; conditions: sc; procedure, shortened: as §1

Mu-type opioid receptor, sequence (P33535 whole entry): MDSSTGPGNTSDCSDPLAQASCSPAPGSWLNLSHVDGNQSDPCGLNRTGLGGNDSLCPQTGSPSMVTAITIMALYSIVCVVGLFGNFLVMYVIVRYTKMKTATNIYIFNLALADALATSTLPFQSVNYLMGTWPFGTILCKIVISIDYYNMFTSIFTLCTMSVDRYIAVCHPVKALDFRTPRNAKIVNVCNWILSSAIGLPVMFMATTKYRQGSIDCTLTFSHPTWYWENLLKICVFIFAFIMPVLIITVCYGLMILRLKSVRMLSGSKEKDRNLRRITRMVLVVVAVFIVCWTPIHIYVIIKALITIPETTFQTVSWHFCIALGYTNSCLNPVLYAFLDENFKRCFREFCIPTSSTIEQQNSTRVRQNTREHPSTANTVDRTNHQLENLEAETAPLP

With `C=CCN1CC[C@]23c4c5ccc(O)c4O[C@H]2[C@@H](O)C=C[C@H]3[C@H]1C5.Cl` [NALORPHINE HYDROCHLORIDE] the ED50 [1] was 0.6 mg/kg, the ED50 [2] was “inactive” and the Ki [3] was 2 nM. For the same molecule, the AD50 [4] was 2.6 mg/kg.

`CN1CC=C(c2cccc(O)c2)[C@@]2(C)CCC[C@@H]12` was tested, and the AD50 [5] was 1.7 mg/kg, the Ki [3] was 81 nM and the ED50 [6] was “inactive”. The Effect [7] was 40% and the ED50 [8] was “inactive”.

`CC[C@]12CCC[C@H]1N(C)CC=C2c1cccc(O)c1` was tested, and the AD50 [9] was 2.1 mg/kg, the ED50 [2] was “inactive” and the Ki [3] was 84 nM. For the same molecule, the ED50 [10] was “inactive” and the ED50 [11] was 35.5 mg/kg.
